From PMC6099197 (Clinical Pharmacology and Therapeutics, 2017)

How the values were obtained:
[1] = In vitro solubility in aqueous buffered solutions and biorelevant media; type: physicochemical; conditions: for solubility at 24 h: thermodynamic from solid
In short: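 Crystalline succinate salt of test compound (~763 mg, ~600 mg free-form equivalent) added to 250 mL of 50 mM aqueous buffer (HCl/KCl pH 2.0, acetate pH 4.5, phosphate pH 6.8 or 7.5) or FaSSIF v1 (pH 6.5, 3 mM taurocholate, 0.75 mM lecithin) or FeSSIF v1 (pH 5.0, 15 mM bile salt). Held at 37 ± 1°C with magnetic stirring. Liquid separated at 24 h and assayed by HPLC. Top tested level 2.4 mg/mL; triplicate, mean reported.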

[2] = pKa; type: physicochemical
[3] = Food effect study A2103, single-dose PK in healthy volunteers; type: in vivo, human; conditions: single 600 mg dose

- solubility ([1]; acidic media): ≤ 200000 µg/mL
- solubility at 24 h ([1]; aqueous buffered solution, 37 °C, pH 2, aqueous buffer): > 2400 µg/mL
- solubility at 24 h ([1]; biorelevant medium FaSSIF v1, 37 °C, pH 6.5, fassif): > 2400 µg/mL
- solubility at 24 h ([1]; biorelevant medium FeSSIF v1, 37 °C, pH 5, fessif): > 2200 µg/mL
- pKa ([2]; pKa1 (base)): 8.6
- pKa ([2]; pKa2 (base)): 5.5
- half-life ([3]; both, human, plasma, oral, 600 mg, T1/2, Geo-mean (CV% Geo-mean), fed state (high-fat, high-calorie meal)): 33.6 h
- Tmax fed minus fasted, difference of the medians (90% CI) [3]: 1 (–2, 8) h
Structure (SMILES): CN(C)C(=O)c1cc2cnc(Nc3ccc(N4CCNCC4)cn3)nc2n1C1CCCC1 [Ribociclib]
